ChEMBL document CHEMBL1140706, “A Novel iron-chelating derivative of the neuroprotective peptide NAPVSIPQ shows superior antioxidant and antineurodegenerative capabilities” (J Med Chem, 2008)
Calls of active or inactive are those of the source. No cut-off for these calls is given here.

Experiments:
Brain [1] = assay: Inhibition of iron/ascorbate-induced lipid peroxidation in Sprague-Dawley rat brain mitochondrial membrane homogenate at 100 uM; type: functional, tissue-based
Method in brief: (§1)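 Crude mitochondrial fraction from brains of male Sprague-Dawley rats (250–300 g). Assay in 25 mM Tris-HCl pH 7.5 with 25 µM ascorbate, 40 µg protein, 1.5 µM FeSO4 and compound (10–750 µM). Shaken 2 h at ambient temperature, then TCA stop and TBA at 95 °C for 30 min. Read at 532 nm, blank subtracted, percent of control. n = 3 in duplicate.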

SH-SY5Y [2] = assay: Neuroprotective activity against hydrogen persoxide-induced cell death in human SH-SY5Y cells upto 10 uM by MTT assay; type: ADME, cell-based
Method in brief: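 SH-SY5Y cells seeded at 0.5 × 10^4 per well in MEM/F-12 with 10% FCS and allowed to attach for 24 h. Compound added immediately before 80 µM H2O2, then 24 h at 37 °C. MTT for 2 h, then SDS/HCl lysis for 24 h, read at 570/650 nm. Viability expressed as percent of cells not treated with H2O2. n = 7 over two experiments.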

[3] = Effect on iron-induced hydroxyl radical generation assessed as reduction in EPR signals at 300 uM relative to control; type: functional; set-up: scale not given: the % may be the effect or the level left
Method in brief: (§2)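 Fenton system of 100 µM FeSO4, 200 µM H2O2 and 35 mM PBN spin trap. Compound added 2 min before H2O2. EPR spectrum recorded at room temperature in a quartz flat cell. PBN-OH spin adduct level estimated from peak intensity of the middle field doublet and expressed as percent of control. Mean ± SEM, n = 3.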

Brain [4] = assay: Inhibition of iron/ascorbate-induced lipid peroxidation in Sprague-Dawley rat brain mitochondrial membrane homogenate; type: functional, tissue-based; method in brief: as §1
[5] = Iron chelating activity by ferrozine method; type: functional
Method in brief: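 Competition with ferrozine for Fe(II) in 5% ammonium acetate buffer, pH 6.9. Compound (100–600 µM, duplicate) preincubated 30 min with 15 µM FeSO4, then 60 µM ferrozine added for 1 h at ambient temperature. Absorbance read at 562 nm with blank subtracted. Chelating effect % = [1 − sample/control] × 100. n = 3 in duplicate.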

[6] = Effect on iron-induced hydroxyl radical generation assessed as reduction in EPR signals; type: functional; method in brief: as §2
[7] = Effect on iron-induced hydroxyl radical generation assessed as reduction in EPR signals relative to control; type: functional; set-up: scale not given: the % may be the effect or the level left; method in brief: as §2
[8] = Effect on iron-induced hydroxyl radical generation assessed as increase in PBN-OH radical spin adduct concentration at 600 uM; type: functional; method in brief: as §2
SH-SY5Y [9] = assay: Neuroprotective activity against hydrogen persoxide-induced cell death in human SH-SY5Y cells assessed as cell viability at 1 uM by MTT assay relative to control; type: cell-based; conditions: read-out: Activity
Method in brief: (§3)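 SH-SY5Y cells grown in 1:1 Eagle MEM/Ham's F-12 with 10% FCS, 37 °C, 5% CO2; seeded 0.5 × 10^4 cells/well, attached 24 h. Compounds or vehicle added just before 80 µM H2O2. After 24 h at 37 °C, MTT added for 2 h, then SDS/HCl for a further 24 h; absorbance read at 570/650 nm. Viability expressed as percent of cells not treated with H2O2.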

SH-SY5Y [10] = assay: Neuroprotective activity against hydrogen persoxide-induced cell death in human SH-SY5Y cells assessed as cell viability at 10 uM by MTT assay relative to control; type: cell-based; conditions: read-out: Activity; method in brief: as §3
Brain [11] = assay: Inhibition of iron/ascorbate-induced lipid peroxidation in Sprague-Dawley rat brain mitochondrial membrane homogenate at 15 uM; type: functional, tissue-based; method in brief: as §1

Row | IC50 (Brain [4]) | IC50 [5] | IC50 [6] | SMILES | Activity (Brain [1]) | Activity (SH-SY5Y [2]) | Activity ([3]; 600 uM, in the assay text read “at 600 uM” for “at 300 uM”) | Activity [7] | Activity [8] | viability at 1 µM (SH-SY5Y [9]) | Activity ([3]; 300 uM) | viability at 10 µM (SH-SY5Y [10]) | Activity (Brain [11])
1 | 340 µM | 170 µM | 150 µM | CC[C@H](C)[C@H](NC(=O)[C@H](CO)NC(=O)[C@@H](NC(=O)[C@@H]1CCCN1C(=O)[C@H](C)NC(=O)[C@@H](N)CC(=O)NO)C(C)C)C(=O)N1CCC[C@H]1C(=O)N[C@@H](CCC(N)=O)C(=O)NO | inactive | Non-toxic | 28% | 28% |  |  |  |  | 
2 |  | 360 µM |  | CC[C@H](C)[C@H](NC(=O)[C@H](CO)NC(=O)[C@@H](NC(=O)[C@@H]1CCCN1C(=O)[C@H](C)NC(=O)[C@@H](N)CC(N)=O)C(C)C)C(=O)N1CCC[C@H]1C(=O)N[C@@H](CCC(N)=O)C(=O)NO | inactive |  |  |  | inactive |  |  |  | 
3 |  | 360 µM |  | CC[C@H](C)[C@H](NC(=O)[C@H](CO)NC(=O)[C@@H](NC(=O)[C@@H]1CCCN1C(=O)[C@H](C)NC(=O)[C@@H](N)CC(=O)NO)C(C)C)C(=O)N1CCC[C@H]1C(=O)N[C@@H](CCC(N)=O)C(=O)O | inactive |  |  |  | inactive |  |  |  | 

Row | SMILES | IC50 (Brain [4]) | IC50 [5] | IC50 [6] | Activity (Brain [1]) | Activity (SH-SY5Y [2]) | Activity ([3]; 600 uM, in the assay text read “at 600 uM” for “at 300 uM”) | Activity [7] | Activity [8] | viability at 1 µM (SH-SY5Y [9]) | Activity ([3]; 300 uM) | viability at 10 µM (SH-SY5Y [10]) | Activity (Brain [11])
4 | CC(=O)N(O)CCCCCNC(=O)CCC(=O)N(O)CCCCCNC(=O)CCC(=O)N(O)CCCCCN [DEFEROXAMINE] |  | 10 µM |  |  |  |  |  |  | 76% | 12% | 76% | Active
